Data as given in ChEMBL document CHEMBL4017489, “Design, Synthesis, and Evaluation of New Selective NM23-H2 Binders as c-MYC Transcription Inhibitors via Disruption of the NM23-H2/G-Quadruplex Interaction” (J Med Chem, 2017).
Calls of active or inactive are those of the source. No cut-off for these calls is given here.

Legend:
[1] = Binding affinity to biotin-labeled Pu22 c-myc G-quadruplex DNA (unknown origin) by SPR analysis
SiHa [2] = test: Antiproliferative activity against human SiHa cells after 48 hrs by MTT assay; type: functional, cell-based
[3] = target: T1, Nucleoside diphosphate kinase B (Homo sapiens, UniProt P22392); test: Binding affinity to NM23-H2 in human SiHa cells assessed as disruption of protein interaction with c-myc G-quadruplex DNA by measuring decrease in c-MYC protein expresson at 2 uM after 48 hrs by Western blot analysis; type: cell-based
Procedure, shortened: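 SiHa cells treated 48 h; lysates (30 μg) on 10% SDS-PAGE, nitrocellulose, anti-c-MYC overnight at 4 °C, HRP secondary, chemiluminescence; β-actin internal control; three repeats.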

[4] = Binding affinity to Htg21 telomeric G-quadruplex DNA (unknown origin) at 40 uM after 30 mins by SPR analysis
[5] = Binding affinity to biotin-labeled 18-mer duplex DNA hairpin (unknown origin) at 40 uM after 30 mins by SPR analysis
[6] = target: T1, Nucleoside diphosphate kinase B; test: Binding affinity to N-terminal NT-647-NHS labeled NM23-H2 (unknown origin) after 30 mins by MST analysis
Procedure, shortened: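 NM23-H2 N-terminally labeled with RED-NHS dye (20 μM protein, 30 min dark, RT), free dye removed; 200 nM labeled protein with compound from 500 μM, 16 twofold steps, 30 min RT in 50 mM Tris-HCl pH 7.4, 150 mM NaCl, 10 mM MgCl2, 0.05% Tween-20; KD at half-plateau.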

[7] = target: T1, Nucleoside diphosphate kinase B; test: Binding affinity to NM23-H2 (unknown origin) by SPR analysis
[8] = target: T1, Nucleoside diphosphate kinase B; test: Binding affinity to NM23-H2 in human SiHa cells assessed as disruption of protein interaction with c-myc G-quadruplex DNA by measuring decrease in c-MYC mRNA level at 2 uM after 9 hrs by RT-PCR analysis; type: cell-based
Procedure, shortened: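 SiHa cells treated at 0, 0.5, 1.0, 2.0 μM for 9 h; TRIzol RNA, 1.5 μg reverse-transcribed with oligo(dT); semiquantitative PCR, 30 cycles, 58 °C annealing; bands normalized to β-actin, untreated 100%; three repeats.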

SiHa [9] = test: Antitumor activity against human SiHa cells xenografted in BALB/C nude mouse assessed as tumor growth inhibition at 1 mg/kg, ip administered daily after 3 weeks relative to control; type: functional; details: 504 h, read-out: TGI
SiHa [10] = test: Antitumor activity against human SiHa cells xenografted in BALB/C nude mouse assessed as tumor weight at 1 mg/kg, ip administered daily after 3 weeks (reference value: 511.6 mg); type: functional
Mus musculus = test: Toxicity in BALB/C nude mouse xenografted with human SiHa cells assessed as change in body weight at 1 mg/kg, ip administered daily after 3 weeks; type: organism-based; details: in vivo, 504 h
Procedure, shortened: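 SiHa cells implanted in the right armpit of BALB/c nu/nu mice. At approximately 50 mm3, mice randomized (n = 8/group) to vehicle, compound 2.5 or 5.0 mg/kg, or doxorubicin 1.0 mg/kg, given ip daily for 3 weeks. Body weight and signs of pain, distress or discomfort monitored; tumors excised and weighed. Data given as mean ± SEM, t test against vehicle.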

[11] = target: T1, Nucleoside diphosphate kinase B; test: Binding affinity to NM23-H2 (unknown origin) assessed as ratio of Kd for protein interaction with biotin-labeled Pu22 c-myc G-quadruplex DNA in presence and absence of compound after 1 hr by ELISA

T1 sequence (P22392 whole entry): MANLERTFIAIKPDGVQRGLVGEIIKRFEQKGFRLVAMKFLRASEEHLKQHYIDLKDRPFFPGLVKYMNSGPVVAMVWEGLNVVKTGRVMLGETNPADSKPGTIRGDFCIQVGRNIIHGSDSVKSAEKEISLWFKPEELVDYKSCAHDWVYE

Kd [1] [µM] | Activity [3] | Activity [4] | Activity [5] | Kd [6] [µM] | Kd [7] [µM] | Activity [8] | Ratio [11] | Compound | IC50 (SiHa [2]) [µM] | inhibition in vivo at 1 mg/kg (SiHa [9]) [%] | Activity (SiHa [10]) [mg] | Activity (Mus musculus)
2.7 | Active | inactive | inactive | 18 | 19.8 | Active | – | O=C(NCCCN1CCCC1)c1ccc(/C=C2\CCn3c2nc2cc(NCCN4CCCC4)c(F)cc2c3=O)cc1 | 16.4 | – | – | –
– | – | – | – | – | – | – | – | COc1cccc2c1C(=O)c1c(O)c3c(c(O)c1C2=O)C[C@@](O)(C(=O)CO)C[C@@H]3O[C@H]1C[C@H](N)[C@H](O)[C@H](C)O1 [DOXORUBICIN] | – | 67.6 | 165.9 | Toxic
– | Active | inactive | inactive | 24.6 | 10.4 | Active | 2.3 | O=C(CCN1CCCC1)Nc1ccc(/C=C2\CCCn3c2nc2cc(NC(=O)CCN4CCCC4)ccc2c3=O)cc1 | – | – | – | –
